Assay results taken from ChEMBL document CHEMBL2384901, “Synthesis and biology of oligoethylene glycol linked naphthoxylosides” (Bioorg Med Chem, 2013).

Tests used:
HCC70 [1] = experiment: Cytotoxicity against human HCC70 cells assessed as growth inhibition after 96 hrs by crystal violet staining assay; assay type: functional; settings: HCC70, 96 h, read-out: ED50 (the source's name)
How it was run: (§1)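 Cells plated at 5000/well in MEM Earle's or RPMI-1640 with 10% FBS. After 24 h, medium changed to Ham's F-12 with insulin (10 µg/mL), transferrin (25 µg/mL), 1% L-glutamine, 10 ng/mL EGF and xylosides at 5–500 µM, for 96 h. Cells fixed in 0.25% glutaraldehyde and stained with 0.1% crystal violet. Lysed in 1% Triton X-100; A595 read. ED50 reported.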

[2] = Cytotoxicity against human CCD-1095SK cells assessed as growth inhibition after 96 hrs by crystal violet staining assay; assay type: cell-based; settings: read-out: ED50; how it was run: as §1
HCC70 [3] = experiment: Induction of heparan sulphate synthesis in human HCC70 cells assessed as proportion of heparan sulphate of total GAGs; assay type: functional; set-up: concentration or dose not given beside the values
How it was run: (§2)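 Xyloside-primed [35S]sulfate material was pooled from Superose 6 fractions, 35–51 for HCC70 and 34–51 for CCD-1095Sk. HS was cleaved by deaminative HNO2 at pH 1.5, then the digest was re-separated by gel permeation. Radioactivity was measured by β-counting.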

[4] = Induction of heparan sulphate synthesis in human CCD-1095SK cells assessed as proportion of heparan sulphate of total GAGs; assay type: functional; set-up: concentration or dose not given beside the values; how it was run: as §2
HCC70 [5] = experiment: Induction of glycosaminoglycan synthesis in human HCC70 cells assessed as [35S]sulfate incorporation at 100 uM after 24 hrs by bata counting analysis relative to untreated control
[6] = Induction of glycosaminoglycan synthesis in human CCD-1095SK cells assessed as [35S]sulfate incorporation at 100 uM after 24 hrs by bata counting analysis relative to untreated control

SMILES | EC50 (HCC70 [1]) [µM] | GI50 at 96 h [2] [µM] | Activity (HCC70 [3]) [%] | Activity [4] [%] | fold change (FC) (HCC70 [5]) | fold change (FC) [6]
O[C@@H]1[C@@H](O)[C@H](Oc2ccc3ccccc3c2)OC[C@H]1O | 243 | 152 | 9 | 3 | 16 | 24
Oc1ccc2cc(O[C@@H]3OC[C@@H](O)[C@H](O)[C@H]3O)ccc2c1 | 7 | 258 | 28 | 6 | 37 | 74
O[C@@H]1[C@@H](O)[C@H](OCc2ccc3ccccc3c2)OC[C@H]1O | 267 | 298 | 14 | 7 | 31 | 55
O[C@@H]1[C@@H](O)[C@H](OCCOc2ccc3ccccc3c2)OC[C@H]1O | 221 | 140 | 9 | 3 | 26 | 79
O[C@@H]1[C@@H](O)[C@H](OCCOCCOc2ccc3ccccc3c2)OC[C@H]1O | 129 | 150 | 5 | 2 | 29 | 80
O[C@@H]1[C@@H](O)[C@H](OCCOCCOCCOc2ccc3ccccc3c2)OC[C@H]1O | 87 | 70 | 15 | 20 | 21 | 74
Oc1ccc2cc(CO[C@@H]3OC[C@@H](O)[C@H](O)[C@H]3O)ccc2c1 | 282 | 223 | 14 | 7 | 42 | 98
Oc1ccc2cc(OCCO[C@@H]3OC[C@@H](O)[C@H](O)[C@H]3O)ccc2c1 | 178 | 280 | 34 | 26 | 29 | 90
